GASC-1 inh = blocks human GASC-1 demethylase activity | Q9H3R0 | GST-JMJD2C(1-420) H3K9me3 demethylation, DELFIA europium | inhibition, % at 2.35 µM | 330,000 compounds, 0.069% hits | AID 2099;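 active = more than half of a compound's replicate wells show inhibition beyond 50%, single wells judged on their own value; inconclusive = some, but no more than half, of replicates pass 50% inhibition; inactive = no replicate passes 50% inhibition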;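 also: signal counts dimethyl H3K9 product captured on neutravidin plate; 0% = median of DMSO wells and 100% = 0.3 times that DMSO median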
AHR act = activators of human aryl hydrocarbon receptor. P35869. AHR-responsive luciferase reporter cells, luminescence. activation, % at 5 µM. 320,000 compounds, 2.5% hits. AID 2796; in the data active = activation above about 47%;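 also: 0% = vehicle wells and 100% = reference agonist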
Target sequence (P35869 whole entry, looked up): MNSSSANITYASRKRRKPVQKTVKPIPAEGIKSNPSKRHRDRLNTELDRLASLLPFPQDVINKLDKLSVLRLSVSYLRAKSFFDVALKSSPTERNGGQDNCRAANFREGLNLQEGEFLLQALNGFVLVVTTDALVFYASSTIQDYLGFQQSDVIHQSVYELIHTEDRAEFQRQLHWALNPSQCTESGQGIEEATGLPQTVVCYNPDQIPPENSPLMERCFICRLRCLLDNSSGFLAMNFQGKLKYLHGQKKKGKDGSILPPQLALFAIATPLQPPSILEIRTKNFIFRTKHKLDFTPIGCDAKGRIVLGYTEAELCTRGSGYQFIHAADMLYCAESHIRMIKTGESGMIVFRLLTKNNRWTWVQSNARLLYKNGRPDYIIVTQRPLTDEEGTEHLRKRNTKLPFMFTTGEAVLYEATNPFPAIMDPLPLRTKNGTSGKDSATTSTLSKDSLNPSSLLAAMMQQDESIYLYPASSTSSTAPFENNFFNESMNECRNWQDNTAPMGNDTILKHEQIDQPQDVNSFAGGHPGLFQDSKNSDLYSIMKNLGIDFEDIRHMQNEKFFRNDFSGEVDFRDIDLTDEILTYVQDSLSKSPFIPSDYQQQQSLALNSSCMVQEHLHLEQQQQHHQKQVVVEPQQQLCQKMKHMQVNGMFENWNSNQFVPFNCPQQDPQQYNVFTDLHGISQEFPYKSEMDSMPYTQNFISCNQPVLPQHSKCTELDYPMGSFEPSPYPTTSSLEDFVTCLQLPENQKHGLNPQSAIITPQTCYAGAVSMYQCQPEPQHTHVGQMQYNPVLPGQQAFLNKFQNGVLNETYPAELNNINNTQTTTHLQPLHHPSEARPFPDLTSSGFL
SR-BI DiI-HDL act = activators of SR-BI mediated HDL lipid uptake; CHO ldlA[mSR-BI] cells, DiI-HDL uptake fluorescence, 3 h; 100 = double the neutral-control signal; activation, % at 12.5 µM; 320,000 compounds, 0.096% hits; AID 504775;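 active = mean replicate activation of at least 60% and every replicate at or above 60%; inconclusive = mean or all-replicate condition met, but not both; inactive = mean below 60% and not all replicates reaching 60%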;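 also: 0% = median plate neutral-control signal and 100% = twice that signal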
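Material: SR-BI-overexpressing, LDLR-lacking CHO cells; schedule: compound exposure 3 h, 37 °C; reagent: DiI-labelled HDL at 10 µg/mL final; technique: bottom-read fluorescence, 550/595 nm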
FXN GAA850 act = frataxin GAA850 promoter activation; HEK293 lucGAA850 FXN promoter luciferase reporter, 24 h; percent of 10 µM SAHA response; activation, % at 6 µM; 360,000 compounds, 0.56% hits; AID 540364;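 active = activation above the average of all compounds screened plus 3 SD, cutoff fixed separately per campaign, cut at about 7.5% in these data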;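 also: 0% = DMSO wells and 100% = 10 µM SAHA wells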
SR-BI DiI inh = mouse SR-BI HDL lipid transfer inhibition; inhibition, % at 12.5 µM; Q61009; ldlA[mSR-BI] CHO cells, DiI-HDL uptake fluorescence, 3 h; 320,000 compounds, 0.96% hits;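 active = mean replicate inhibition of at least 70% and a set share of replicates each scoring 70 or more; inconclusive = meets just one of the two criteria; inactive = fails both criteria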;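 also: 0% = median of neutral control wells and 100% = median of positive control wells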
GAA30 FXN cntr = GAA30 FXN promoter activation counter-screen. shares compounds with FXN GAA850 act. 1,900 compounds, 66% hits. HEK293 lucGAA30 FXN promoter luciferase, 24 h; DMSO = 0%, 5 µM ipriflavone = 100%. activation, % at 6 µM;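 active = mean activation above the mean of solvent-only control wells plus 3 SD, cut at about 22% in these data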;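 also: counterscreen of GAA850 promoter hits where activity marks nonselective or luminescence artifacts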
FXN GAA850 conf = GAA850 FXN promoter activation confirmation; shares compounds with FXN GAA850 act; HEK293 lucGAA850 FXN promoter luciferase reporter, 24 h; 100% = activation by SAHA; activation, % at 6 µM; 1,900 compounds, 86% hits;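 active = mean activation above a set limit taken from the primary screen, cut at about 8% in these data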;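 also: 0% = DMSO wells and 100% = 10 µM SAHA wells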
The depositor's hits bear a star; ? = inconclusive; · = no result shown. Only some compounds are listed: those with a hit (about 3.7% of all), similar ones and a draw of the others.

SMILES	GASC-1 inh	AHR act	SR-BI DiI-HDL act	FXN GAA850 act	SR-BI DiI inh	GAA30 FXN cntr	FXN GAA850 conf
O=C(Nc1cccc(Oc2ccccc2)c1)c1ccc(-n2cncn2)c2ccoc12	·	·	·	1	·	·	·
CC1CC(C)CN(C(=O)Cn2ncc3c([nH]c4ccccc43)c2=O)C1 (stereo not given)	-3	7	16	-2	-16	·	·
O=C(Nc1ccc2nc(-c3cccs3)[nH]c2c1)c1cccs1	-8	-13	-16	3	16	·	·
COc1ccc(-c2nnc(N(C)C(=O)c3ccno3)s2)cc1	2	3	2	12*	-2	99*	30*
O=C(NC(=S)Nc1ccc(N2CCCC2)cc1)c1ccccc1[N+](=O)[O-]	-4	19	-21	8.8*	21	53*	13*
Cc1ccc(-n2c(C)cc(C(=O)CSc3n[nH]c(N)n3)c2C)cc1	0	9	-26	3	26	·	·
CC[C@]12c3[nH]c4ccc(OC)cc4c3CCN1C(=O)C(CC(=O)NCC13CC4CC(CC(C4)C1)C3)C[C@@H]2C(=O)N1CCN(C(=O)c2ccco2)CC1 (stereo not given in full)	·	·	3	15*	-3	2	11*
CNC(=O)CN(c1ccc(C23CC4CC(CC(C4)C2)C3)cc1)S(C)(=O)=O	-1	0	28	7.6*	-28	26*	15*
CC(C)OC(=O)CSc1nnc(-c2ccccc2)n1N	-7	-1	2	2	-2	·	·
COc1ccc(-c2noc(-c3ccoc3C)n2)cc1OC	-1	3	-23	7.8*	23	96*	33*
Cc1nc(SCC(=O)c2cccs2)c2oc3ccccc3c2n1	1	72*	-26	7.6*	26	101*	39*
Cc1nnc(SCC(=O)NC2CCCc3c2cnn3-c2ccccc2F)o1 (stereo not given)	-9	-1	4	2	-4	·	·
O=C1[C@H]2[C@@H](c3ccc(F)cc3)N3C(=O)N(c4ccc(Br)cc4)C(=O)[C@@]3(Cc3ccccc3)[C@H]2C(=O)N1C1CCCCC1	18	-1	26	9.1*	-26	21	7
O=C(COC(=O)c1ccc([N+](=O)[O-])o1)NCc1ccc2c(c1)OCO2	-2	1	1	-2	-1	·	·
CC(O)C(O)C(O)C(O)/C=N/NC(=O)c1ccccc1 (stereo not given)	-6	9	-7	7.7*	7	23*	7
COc1ccccc1N1CCN(c2cc(=O)n(-c3ccc(Br)cc3)c(=O)[nH]2)CC1	·	1	9	11*	-9	19	12*
COc1cc(F)ccc1-c1cc(C(=O)NCc2ccc(F)cc2)[nH]n1	·	·	·	0	·	·	·
COc1ccc(/C=C/C(=O)NNC(=O)c2cc(C)oc2C)cc1	3	-1	-11	-1	11	·	·
C=CCN1C(=O)/C(=C/c2ccc(-c3ccc(F)cc3)o2)SC1=S	9	9	-48	-1	48	·	·
NNC(=O)c1sc2cc(C(F)(F)F)cnc2c1-c1cccs1	-5	2	-61	2	61	·	·
O=C(O)c1cccc(NC(=O)c2ccccc2NC(=O)c2cccs2)c1	·	·	·	-1	·	·	·
COc1ccc(C(=O)Nc2ccccc2C(=O)N/N=C/c2ccccn2)cc1OC	-12	41	-59	10*	59	-110	-32
COc1ccccc1CNC(=O)c1cc(C)nc2ccccc12	0	4	·	-2	·	·	·
Cc1cccc(C)c1N1C(=O)CC(N(O)c2ccccc2)C1=O (stereo not given)	5	1	9	1	-9	·	·
CC(C)(C)N1C(=O)[C@H]2[C@@H](c3ccc(Br)cc3)N3C(=O)N(c4ccccc4)C(=O)[C@@]3(Cc3ccccc3)[C@H]2C1=O	-3	-1	14	9.9*	-14	5	14*
SMILES	GASC-1 inh	AHR act	SR-BI DiI-HDL act	FXN GAA850 act	SR-BI DiI inh	GAA30 FXN cntr	FXN GAA850 conf
Cc1ccc(NC(=O)CN(C)C(=O)CSc2nnc(C(F)(F)F)n2C)cc1	-5	0	7	3	-7	·	·
Cc1c(C(=O)NCc2ccco2)sc2nc(-c3ccccc3)cn12	63	7	-19	18*	19	56*	29*
Cc1ccc(/C=C/C(=O)N2CCc3ccccc32)o1	-6	12	-7	11*	7	116*	37*
Cc1c(C(=O)O)oc2c1C(=O)CC(C)(C)C2	-1	0	12	0	-12	·	·
Cc1cccc(C2CC(c3ccccc3)Nc3ncnn32)c1 (stereo not given)	-3	1	-5	19*	5	10	9.6*
CCc1cccc(C)c1NC(=S)N(Cc1cccnc1)Cc1ccco1	12	-1	33	2	-33	·	·
O=C(N/N=C\c1ccc(Oc2ccccc2)cc1)c1csnn1	1	12	-7	5	7	·	·
CCN(C(=O)Cn1c(=O)oc2ccccc21)c1ccc(C)c(C)c1	1	-1	-14	1	14	·	·
Nc1nc(N)nc(-c2ccc(Oc3ccccc3)cc2)n1	2	9	4	11*	-4	27*	14*
CC(C)(C)c1ccc(OCc2ccc(C(=O)N3CCOCC3)o2)cc1	9	17	8	8.4*	-8	52*	24*
CCOc1ccc(S(=O)(=O)Nc2ccccc2C(=O)Nc2ccccc2N2CCOCC2)cc1	94	1	33	8.3*	-33	19	11*
CC(C)(C)N1C(=O)[C@H]2[C@@H](c3ccc(Br)cc3)N3C(=O)N(c4cccc(Br)c4)C(=O)[C@@]3(Cc3ccccc3)[C@H]2C1=O	-18	-1	5	15*	-5	14	11*
c1ccc(-c2ccn3nnnc3n2)cc1	-16	11	-9	2	9	·	·
CC1CN(c2ccc(Oc3ccccc3)cc2)c2nc3c(c(=O)n(CC(N)=O)c(=O)n3C)n2C1 (stereo not given)	-1	-2	15	18*	-15	2	2
COc1ccc2[nH]c(C(=O)N3CCC(CO)(Cc4cccc(C(F)(F)F)c4)CC3)c(C)c2c1	-2	2	-26	1	26	·	·
c1ccc(CCc2nc3ccccc3[nH]2)cc1	-6	-1	-17	3	17	·	·
C/C(=N\Nc1ccccc1[N+](=O)[O-])c1ccccc1O	14	38	3	5	-3	·	·
CCC(=O)N1CCc2cc(Br)cc(S(=O)(=O)NCCN3CCCC3)c21	2	0	-9	1	9	·	·
Cc1cc(=O)[nH]c2cc(O)ccc12	3	1	42	2	-42	·	·
COc1ccnc(Oc2ccc(C)cc2C)c1C#N	-11	0	10	1	-10	·	·
Cc1noc(C(=O)N2CCN(Cc3ccc4c(c3)OCO4)CC2)c1Cl	6	6	-2	0	2	·	·
CCC(=O)N/C(N)=N/c1nc2ccccc2o1	-6	-1	-1	7.8*	1	113*	37*

High-throughput results: PubChem, several laboratories
